IDH1 R132H inh = inhibitors of IDH1 R132H reductase, primary screen, biochemical, plate reader, single point; Isocitrate dehydrogenase [NADP] cytoplasmic (Homo sapiens), O75874; diaphorase/resazurin fluorescence, 60 min; inhibition, % at 10 µM; 0.18% of 70,000 active; AID 624101, 2012; in the data active = inhibition above about 34%; inconclusive = no clear call, values can overlap the other calls; inactive = below about 11%
GASC1 inh = inhibitors of GASC-1 (KDM4C) histone demethylase, primary screen, biochemical, single concentration HTS; Lysine-specific demethylase 4C (Homo sapiens), Q9H3R0; GST-KDM4C 2-372, H3K9me3 peptide, LANCE TR-FRET; inhibition, % at 12.5 µM; 0.15% of 96,000 active;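 active = mean replicate inhibition above about 25%, with at least 55% of replicates also reaching it, limit read from the data, passing the limit was not always enough; inconclusive = only one of those two conditions met; inactive = neither condition met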
Target sequence (Q9H3R0 2-372 limits assumed): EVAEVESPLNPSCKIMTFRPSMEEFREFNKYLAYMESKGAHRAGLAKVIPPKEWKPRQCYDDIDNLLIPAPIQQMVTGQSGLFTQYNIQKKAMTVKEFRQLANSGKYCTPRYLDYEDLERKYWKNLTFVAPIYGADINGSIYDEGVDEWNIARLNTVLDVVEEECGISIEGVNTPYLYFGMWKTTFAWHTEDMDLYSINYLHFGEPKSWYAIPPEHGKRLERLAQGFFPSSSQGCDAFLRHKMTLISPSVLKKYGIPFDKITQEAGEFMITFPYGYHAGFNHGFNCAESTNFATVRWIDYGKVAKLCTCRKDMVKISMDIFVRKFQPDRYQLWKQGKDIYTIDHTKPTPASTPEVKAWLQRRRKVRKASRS
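Material: GST-tagged GASC-1 (JMJD2C) catalytic fragment, aa 2-372. Input: enzyme final amount 10 nM. Medium: HEPES buffer, pH 7.5, plus ascorbate. Reagent: H3K9me3 peptide substrate, Fe(II), 2-oxoglutarate. Doses: single dose. Times: reaction 30 min RT, detection step 1 h RT. Measured by: LANCE TR-FRET. Evaluation: Fall in 671/618 emission ratio as inhibition.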
T cruzi growth-1 = T. cruzi intracellular proliferation inhibitors, primary screen, cell-based, beta-gal Tulahuen parasites, NIH3T3 host, luminescence; inhibition, % at 8.34 µM; AID 624255, 2012; 5.9% of 77,000 active; T. cruzi beta-gal in NIH3T3, GalScreen luminescence, 90 h;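 active = mean inhibition above about 93%, with at least 55% of replicates each passing it, limit read from the data, passing the limit was not always enough; inconclusive = only one of those two conditions holds; inactive = neither condition holds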
T cruzi growth-2 = T. cruzi intracellular proliferation inhibitors, confirmation, cell-based, NIH3T3 host, beta-gal parasite, luminescence, cherry-pick; inhibition, % at 8.35 µM; 72% of 5,600 active; T. cruzi beta-gal in NIH3T3, GalScreen luminescence, 90 h; AID 651739, 2012; shares compounds with T cruzi growth-1;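 active = mean replicate inhibition above about 95% and at least 55% of replicates individually reaching it, limit read from the data; inconclusive = only one of the two criteria is met; inactive = neither criterion is met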
T cruzi growth-3 = inhibitors of intracellular T. cruzi replication, confirmation, NIH3T3 host cells, beta-gal parasites, cherry-pick, set 2 | 21% of 5,600 active | inhibition, % at 2.09 µM | shares compounds with T cruzi growth-1 | T. cruzi beta-gal in NIH3T3, GalScreen luminescence, 90 h;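 active = mean inhibition above about 95%, with at least 55% of replicates also reaching it, limit read from the data; inconclusive = meets just one of the two conditions; inactive = meets neither condition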
3T3 cytotox = cytotoxicity in mouse NIH/3T3 fibroblasts, confirmation, cytotoxicity control for T. cruzi proliferation inhibitor project, cell-based, cherry-pick, single point; shares compounds with T cruzi growth-1; NIH/3T3 viability, CellTiter-Glo ATP luminescence, 90 h; cytotoxicity (signal decrease), % at 8.35 µM; 14% of 5,600 active; AID 651742, 2012;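 active = mean signal decrease across replicates above about 35% based on untreated-well scatter, with enough replicates individually passing, limit read from the data; inconclusive = no rule stated though some were filed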
3T3 cytotox 2 = NIH/3T3 fibroblast cytotoxicity, confirmation, cytotoxicity control, cell-based, cherry-pick, single point, set 2 | inhibition, % at 24.9 µM | NIH/3T3 viability, CellTiter-Glo ATP luminescence, 90 h | AID 651744, 2012 | shares compounds with T cruzi growth-1 | 56% of 5,600 active;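 active = mean loss of cell viability signal at or above a set limit, and enough replicates individually reaching it; inconclusive = meets only the mean limit or only the replicate share; inactive = meets neither condition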
Large screens that a line does not name were inactive (follow-up assays come after a bar, where shown). Many of the other results were omitted from the sample, so hits are more common in it than they were.

CCOC(=O)c1cc(COc2ccc3oc4ccccc4c3c2)c(C)o1	none (no result: GASC1 inh, T cruzi growth-1)
C[C@@H]1CN([C@@H](C)CO)C(=O)c2cc(NC(=O)Cc3ccccc3)ccc2O[C@@H](C)CCCCO[C@H]1CN(C)S(=O)(=O)c1ccc(Cl)cc1	none
CNC[C@H]1Oc2ccc(NS(=O)(=O)c3cn(C)cn3)cc2CC(=O)N([C@H](C)CO)C[C@@H]1C	none
COc1ccc(C#Cc2ccc([C@@H]3[C@@H](CO)N4CCCCN(S(=O)(=O)c5ccccc5)C[C@@H]34)cc2)cc1	none (no result: IDH1 R132H inh, GASC1 inh)
Cc1cc(C(F)F)n2nc(C(=O)Nc3cnn(Cc4ccc(Cl)cc4Cl)c3)nc2n1	none (no result: GASC1 inh, T cruzi growth-1)
O=C(C[C@H]1CC[C@@H]2[C@H](COC[C@H](O)CN2CCC(F)(F)F)O1)NCc1ccc(Oc2ccccc2)cc1	none (no result: IDH1 R132H inh)
COc1ccc(S(=O)(=O)Nc2cccc(N(C)S(C)(=O)=O)c2)cc1OC	none (no result: GASC1 inh, T cruzi growth-1)
CC(=O)c1cccc(NC(=O)CN(C2CCCCC2)S(=O)(=O)c2ccc(Br)cc2)c1	none (no result: GASC1 inh, T cruzi growth-1)
COCCNC(=O)[C@@H]1[C@@H](CO)[C@@H]2Cn3c(ccc(-c4ccc(F)cc4)c3=O)[C@H]1N2C(=O)NC(C)C	none (no result: IDH1 R132H inh)
COc1cccc(S(=O)(=O)N(C)C[C@H]2Oc3ncc(C#CCC(C)C)cc3C(=O)N([C@@H](C)CO)C[C@@H]2C)c1	T cruzi growth-1 inconclusive | T cruzi growth-2 111.3 | T cruzi growth-3 inactive | 3T3 cytotox inactive | 3T3 cytotox 2 72.8
O=C(C[C@H]1CC[C@H]2[C@@H](COC[C@@H](O)CN2S(=O)(=O)c2ccc(Cl)cc2)O1)NCc1ccc(Cl)c(Cl)c1	T cruzi growth-1 103.7 (no result: IDH1 R132H inh) | T cruzi growth-2 100.1 | T cruzi growth-3 inactive | 3T3 cytotox inactive | 3T3 cytotox 2 55.5
COc1ccc(S(=O)(=O)Nc2ccc3c(c2)C(=O)N([C@H](C)CO)C[C@H](C)[C@H](CN(C)C(=O)Nc2ccc(C(F)(F)F)cc2)OCCCC[C@@H](C)O3)cc1	T cruzi growth-1 108 | T cruzi growth-2 104 | T cruzi growth-3 inactive | 3T3 cytotox inactive | 3T3 cytotox 2 inconclusive
COc1ccc(S(=O)(=O)Nc2cccc3c2O[C@H](CN(C)Cc2ccc(C(=O)O)cc2)[C@@H](C)CN([C@@H](C)CO)C3=O)cc1	none
Cc1c(Br)c([N+](=O)[O-])nn1C(C)C(=O)N1CCOCC1 (stereo unspecified)	none (no result: GASC1 inh, T cruzi growth-1)
C[C@H](CO)N1C[C@H](C)[C@H](CN(C)S(=O)(=O)c2ccccc2)OCCCC[C@H](C)Oc2ccc(NC(=O)Cc3ccccc3)cc2C1=O	none (no result: T cruzi growth-1)
CNC[C@@H]1OCCCC[C@H](C)Oc2ccc(NC(=O)Cc3ccccc3)cc2C(=O)N([C@@H](C)CO)C[C@@H]1C	T cruzi growth-1 99 | T cruzi growth-2 inactive | T cruzi growth-3 inactive | 3T3 cytotox inactive | 3T3 cytotox 2 inactive
CCCNC(=O)N1[C@@H]2c3ccc(-c4ccccc4OC)c(=O)n3C[C@H]1[C@H](CO)[C@H]2C(=O)NCC	T cruzi growth-1 106.6 (no result: IDH1 R132H inh) | T cruzi growth-2 inactive | T cruzi growth-3 inactive | 3T3 cytotox inactive | 3T3 cytotox 2 inactive
OC[C@@H]1[C@H](c2ccc(/C=C/c3ccccc3)cc2)[C@@H]2CN(Cc3ccncc3)CCCCN12	T cruzi growth-1 121 (no result: IDH1 R132H inh) | T cruzi growth-2 107 | T cruzi growth-3 inconclusive | 3T3 cytotox inconclusive | 3T3 cytotox 2 104
CO[C@@H]1CN(C)C(=O)c2ccc(NC(=O)c3nc4ccccc4s3)cc2OC[C@@H](C)N(Cc2cccnc2)C[C@@H]1C	T cruzi growth-1 102 (no result: IDH1 R132H inh) | T cruzi growth-2 109 | T cruzi growth-3 inconclusive | 3T3 cytotox inactive | 3T3 cytotox 2 43
COc1ccc(N(CC(=O)Nc2ccc(C(F)(F)F)cc2)S(C)(=O)=O)cc1Cl	none (no result: GASC1 inh, T cruzi growth-1)
